ChEMBL document CHEMBL4152256, “Structure-activity relationship of new antimalarial 1-aryl-3-susbtituted propanol derivatives: Synthesis, preliminary toxicity profiling, parasite life cycle stage studies, target exploration, and targeted delivery” (Eur J Med Chem, 2018)
The source made the active and inactive calls. The calls are words filed in the database; no cut-off is given here.

Key:
[1] = Cytotoxicity against human HepG2A16 cells by MTT assay; type: cell-based
In short: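 MTT viability assay on HepG2-A16 cells, giving CC50 values.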

[2] = Selectivity index, ratio of CC50 for human HepG2A16 cells by MTT assay to IC50 for multidrug-resistant Plasmodium falciparum FCR-3; type: toxicity; details: for selectivity ratio: HepG2A16 cells, read-out: Ratio CC50/IC50
In short: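 HepG2-A16 human hepatoma cells were tested by MTT viability assay to give CC50. Blood-stage activity was measured against the multidrug-resistant P. falciparum FCR-3 strain by [3H]-hypoxanthine incorporation to give IC50. SI = CC50 HepG2 / FCR-3 IC50.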

[3] = Genotoxicity in Salmonella typhimurium TA1535 harboring pSK1002 assessed as survival at 0.5 mg/ml in absence of Sprague-Dawley rat liver S9 fraction after by SOS/umu assay relative to control; type: toxicity, organism-based; details: salmonella enterica subsp. enterica serovar typhimurium, read-out: Survival
[4] = Genotoxicity in Salmonella typhimurium TA1535 harboring pSK1002 assessed as umu gene induction at 0.5 mg/ml in absence of Sprague-Dawley rat liver S9 fraction after by SOS/umu assay relative to control; type: toxicity, organism-based; details: salmonella enterica subsp. enterica serovar typhimurium, read-out: FC
[5] = Genotoxicity in Salmonella typhimurium TA1535 harboring pSK1002 assessed as survival at 0.5 mg/ml in presence of Sprague-Dawley rat liver S9 fraction after by SOS/umu assay relative to control; type: toxicity, organism-based; details: salmonella enterica subsp. enterica serovar typhimurium, read-out: Survival
[6] = Genotoxicity in Salmonella typhimurium TA1535 harboring pSK1002 assessed as umu gene induction at 0.5 mg/ml in presence of Sprague-Dawley rat liver S9 fraction after by SOS/umu assay relative to control; type: toxicity, organism-based; details: salmonella enterica subsp. enterica serovar typhimurium, read-out: FC
[7] = Genotoxicity in Salmonella typhimurium TA1535 harboring pSK1002 assessed as survival at 0.25 mg/ml in absence of Sprague-Dawley rat liver S9 fraction after by SOS/umu assay relative to control; type: toxicity, organism-based; details: salmonella enterica subsp. enterica serovar typhimurium, read-out: Survival
[8] = Genotoxicity in Salmonella typhimurium TA1535 harboring pSK1002 assessed as umu gene induction at 0.25 mg/ml in absence of Sprague-Dawley rat liver S9 fraction after by SOS/umu assay relative to control; type: toxicity, organism-based; details: salmonella enterica subsp. enterica serovar typhimurium, read-out: FC
[9] = Genotoxicity in Salmonella typhimurium TA1535 harboring pSK1002 assessed as survival at 0.25 mg/ml in presence of Sprague-Dawley rat liver S9 fraction after by SOS/umu assay relative to control; type: toxicity, organism-based; details: salmonella enterica subsp. enterica serovar typhimurium, read-out: Survival
[10] = Genotoxicity in Salmonella typhimurium TA1535 harboring pSK1002 assessed as umu gene induction at 0.25 mg/ml in presence of Sprague-Dawley rat liver S9 fraction after by SOS/umu assay relative to control; type: toxicity, organism-based; details: salmonella enterica subsp. enterica serovar typhimurium, read-out: FC
[11] = Genotoxicity in Salmonella typhimurium TA1535 harboring pSK1002 assessed as umu gene induction at 0.125 mg/ml in presence of Sprague-Dawley rat liver S9 fraction after by SOS/umu assay relative to control; type: toxicity, organism-based; details: salmonella enterica subsp. enterica serovar typhimurium, read-out: FC
[12] = Genotoxicity in Salmonella typhimurium TA1535 harboring pSK1002 assessed as survival at 0.063 mg/ml in absence of Sprague-Dawley rat liver S9 fraction after by SOS/umu assay relative to control; type: toxicity, organism-based; details: salmonella enterica subsp. enterica serovar typhimurium, read-out: Survival
[13] = Genotoxicity in Salmonella typhimurium TA1535 harboring pSK1002 assessed as survival at 0.031 mg/ml in absence of Sprague-Dawley rat liver S9 fraction after by SOS/umu assay relative to control; type: toxicity, organism-based; details: salmonella enterica subsp. enterica serovar typhimurium, read-out: Survival
[14] = Genotoxicity in Salmonella typhimurium TA1535 harboring pSK1002 assessed as umu gene induction at 0.031 mg/ml in absence of Sprague-Dawley rat liver S9 fraction after by SOS/umu assay relative to control; type: toxicity, organism-based; details: salmonella enterica subsp. enterica serovar typhimurium, read-out: FC
[15] = test system: Plasmodium falciparum; test: Antiplasmodial activity against multidrug-resistant Plasmodium falciparum C235 after 72 hrs by MSF assay; type: functional, organism-based; details: C235, 72 h
In short: (§1)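 D6 and C235 strains from the Walter Reed Army Institute of Research were tested by the Malaria SYBR Green-I fluorescence assay.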

[16] = test system: Plasmodium falciparum; test: Antiplasmodial activity against Plasmodium falciparum D6 after 72 hrs by MSF assay; type: functional, organism-based; details: D6, 72 h; in short: as §1
[17] = test system: Plasmodium berghei; test: Antiplasmodial activity against Plasmodium berghei ANKA infected in mouse assessed as inhibition of parasitemia at 50 mg/kg/day, po for 4 consecutive days starting from 2 hrs post infection by MSF assay relative to control; type: functional
In short: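 Swiss male mice (20 ± 2 g) infected ip with 10^7 P. berghei ANKA parasitized cells (day 0). Five per group dosed orally 2 h after infection and daily on days 0–3. Test compounds at 50 mg/kg/day in water:DMSO; chloroquine diphosphate at 3 mg/kg/day; vehicle controls. Parasitemia measured on day 4 by MSF assay; survival checked daily.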

[18] = test system: Plasmodium berghei; test: Antiplasmodial activity against Plasmodium berghei ANKA infected in mouse assessed as mouse survival time at 50 mg/kg/day, po for 4 consecutive days starting from 2 hrs post infection by MSF assay; type: functional
In short: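 Swiss male mice (20 ± 2 g) infected i.p. with 10^7 P. berghei ANKA parasitized cells in 0.1 mL 0.9% saline (day 0). Oral dosing began 2 h post-infection and continued daily on days 0–3, five mice per batch. Test drugs were given at 50 mg/kg/day in water:DMSO and chloroquine diphosphate at 3 mg/kg/day; a vehicle control was included. Survival was checked daily, and parasitemia was read on day 4 by modified MSF assay.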

[19] = test system: Plasmodium berghei; test: Antiplasmodial activity against GFP-fused Plasmodium berghei sporozoites infected in human HepG2A16 cells treated simultaneously with infection by fluorescence microscopic analysis; type: functional, organism-based
In short: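 HepG2-A16 cells (3 × 10^4/well, collagen-coated) infected with PbGFP sporozoites (5 × 10^3 to 1 × 10^4/well) and treated at the same time. Top concentration 10 µg/mL in DMEM, seven serial dilutions. Medium and compound renewed at 3 h and every 24 h. After 40 h at 37 °C: methanol fixation, anti-Plasmodium Hsp70 immunolabeling, Alexa 594 secondary, DAPI; high-content imaging.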

[20] = Solubility of the compound in DSPC:cholesterol:DSPE-PEG2000-Mal:DOPE-Rho lipid mixture at 250 uM; type: physicochemical
In short: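 Compound added at 250 µM drug to the initial liposome lipid mixture (10 mM total lipid); precipitation and UV-visible absorbance above 300 nm assessed after encapsulation, removal of unencapsulated material and extraction with 1% w/v SDS in RPMI-A.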

[21] = Plasmodium berghei, HepG2A16, read-out: IC50

Compound	CC50 ([1]; HepG2A16 cells) [µM]	selectivity ratio [2]	viability at 0.5 mg/ml [3] [%]	fold induction at 0.5 mg/ml [4]	viability at 0.5 mg/ml [5] [%]	fold induction at 0.5 mg/ml [6]	viability at 0.25 mg/ml [7] [%]	fold induction at 0.25 mg/ml [8]	viability at 0.25 mg/ml [9] [%]	fold induction at 0.25 mg/ml [10]	fold induction at 0.125 mg/ml [11]	viability at 0.063 mg/ml [12] [%]	viability at 0.031 mg/ml [13] [%]	fold induction at 0.031 mg/ml [14]	IC50 [15] [µM]	IC50 [16] [µM]	inhibition in vivo at 50 mg/kg/day [17] [%]	MSD [18] [days]	solubility [20]	IC50 [19]	other results
N#Cc1ccc(C(O)CCN2CC=C(c3ccc(F)cc3)CC2)cc1 (centres undefined)	82.4	62	66.5	1.2	99.1	0.9	75.8	1.2	95.1	1.1	1	82.3	77.3	1.2	–	–	–	–	–	–	–
OC(CCN1CCN(c2ccc(F)cc2)CC1)c1ccc(F)c2ccccc12 (centres undefined)	29.4	7	196	0.6	112	1.2	51.2	1.1	66.2	0.9	0.7	118	87	0.7	–	–	–	–	–	–	–
N#Cc1ccc(N2CCC(NCCC(O)c3ccc(F)c4ccccc34)CC2)c(C(F)(F)F)c1 (stereo in doubt; 72)	–	–	–	–	–	–	–	–	–	–	0.2	54.7	30.2	0.7	0.12	0.08	80.4	10	Soluble	–	CC50 [1]: 6.22 µM; Ratio CC50/IC50 [2]: 78; IC50 [19, 21]: 2.7 µM
Nc1ccc(N2CCC(NCCC(O)c3ccc(F)c4ccccc34)CC2)c(C(F)(F)F)c1 (centres undefined)	11	137	68.2	0.1	118	0.1	48	0.2	118	0.1	0.1	27.7	31.5	0.7	–	–	–	3	–	–	–
COc1ccccc1N1CCN(CCC(O)c2ccc(F)c3ccccc23)CC1 (centres undefined)	30.4	138	–	–	–	–	147	0.3	115	0.4	0.7	61.5	58.4	1.3	0.41	0.28	≤ 50	10	Insoluble	Not Active	–
OC(CCN1CCN(C(c2ccccc2)c2ccccc2)CC1)c1ccc(F)c(F)c1 (centres undefined)	54.3	147	–	–	–	–	–	–	–	–	0.7	28	20.7	1.9	–	–	–	9	Insoluble	Not Active	inhibition [17]: inactive
N#Cc1ccc(N2CCC(NCCC(O)c3ccc(F)c4ccccc34)CC2)c(Cl)c1 (centres undefined)	7.95	88	–	–	–	–	–	–	–	–	0.1	55.4	42.2	0.5	0.17	0.12	≤ 50	10	–	–	IC50 [19, 21]: 3.41 µM
OC(CCN1CCN(C(c2ccccc2)c2ccccc2)CC1)c1ccc(F)c2ccccc12 (centres undefined)	19.9	60	–	–	–	–	–	–	–	–	–	141	107	1	0.17	0.1	–	9	Insoluble	–	inhibition [17]: inactive; IC50 [19, 21]: 5.42 µM
Oc1ccc(C(O)CCN2CC=C(c3ccc(F)cc3)CC2)cc1 (centres undefined)	253	88	–	–	–	–	–	–	–	–	0.4	123	105	1.1	–	–	–	–	–	Not Active	–
COc1ccccc1N1CCN(CCC(O)c2ccc(F)cc2)CC1 (stereo in doubt; 66)	–	–	–	–	–	–	98.8	1.1	90.4	1	1	108	116	1	7.26	6.32	96.4	12	Insoluble	Not Active	CC50 [1]: 19.5 µM; Ratio CC50/IC50 [2]: 103
COc1ccccc1C1=CCN(CCC(O)c2ccc(F)c3ccccc23)CC1 (centres undefined)	17.7	14	–	–	–	–	233	0.1	182	0.2	0.7	90.7	47.2	1.3	0.23	0.15	–	–	Insoluble	Not Active	–
OC(CCN1CC=C(c2ccc(F)cc2)CC1)c1ccc2c(c1)OCO2 (centres undefined)	165	97	81.4	0.9	87.1	0.9	128	0.7	96	1	1	96.6	113	0.8	–	–	–	–	–	Not Active	–
N#Cc1ccc(N2CCC(NCCC(O)c3ccc(F)c4ccccc34)CC2)c(Br)c1 (centres undefined)	9.87	141	–	–	–	–	–	–	–	–	–	42.6	19.4	1.5	0.15	0.12	≤ 50	10	–	–	–
